Assay outcomes as filed in PubChem.
An excerpt weighted towards active compounds, which were near 2.2% of everything screened.
NR2E3 ag-1 – NR2E3 agonists in two-hybrid cells, primary screen, cell-based, luminescence, CHO-S, Gal4-NCOR/VP16-NR2E3; inhibition of corepressor binding, % at 3.98 µM; luciferase; 360,000 compounds, 0.35% hits; Photoreceptor-specific nuclear receptor (Homo sapiens), Q9Y5X4;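 active = inhibition above the mean of all tested compounds plus 3 SD, cut at about 70% in these data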;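 note: 0% = DMSO with NR2E3 transfected cells and 100% = cells lacking NR2E3 construct; higher means lower luciferase signal from less NR2E3 corepressor binding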
Target sequence (Q9Y5X4 whole entry, looked up, the tested form may be a part): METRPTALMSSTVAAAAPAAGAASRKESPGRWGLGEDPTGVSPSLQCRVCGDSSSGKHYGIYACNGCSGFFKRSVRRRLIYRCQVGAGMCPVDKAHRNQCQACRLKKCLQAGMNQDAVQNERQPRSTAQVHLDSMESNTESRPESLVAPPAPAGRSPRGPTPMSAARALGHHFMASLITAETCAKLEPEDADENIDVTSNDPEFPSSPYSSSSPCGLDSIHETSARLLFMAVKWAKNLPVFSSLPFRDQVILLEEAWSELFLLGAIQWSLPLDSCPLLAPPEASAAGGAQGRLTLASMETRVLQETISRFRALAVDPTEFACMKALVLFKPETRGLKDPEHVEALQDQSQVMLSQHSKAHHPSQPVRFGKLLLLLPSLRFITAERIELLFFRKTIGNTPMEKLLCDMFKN
GalR3 antag – GalR3 antagonists in HEK293 cells, primary screen, cell-based, fluorescence readout. inhibition, % at 3 µM. HEK293 GalR3-CNG cAMP membrane potential fluorescence; galR3 body fused to GalR1 C-terminus. AID 651719, 2012. 360,000 compounds, 0.44% hits. Galanin receptor type 3 (Homo sapiens), O60755;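 active = inhibition above the screen-wide average plus 3 SD, cut at about 13% in these data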;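 note: forskolin and galanin both at EC90 stimulate the cells; cAMP rise reported by CNG channel membrane potential dye signal; 0% = forskolin plus galanin with DMSO and 100% = forskolin alone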
Target sequence (O60755 1-299 limits assumed): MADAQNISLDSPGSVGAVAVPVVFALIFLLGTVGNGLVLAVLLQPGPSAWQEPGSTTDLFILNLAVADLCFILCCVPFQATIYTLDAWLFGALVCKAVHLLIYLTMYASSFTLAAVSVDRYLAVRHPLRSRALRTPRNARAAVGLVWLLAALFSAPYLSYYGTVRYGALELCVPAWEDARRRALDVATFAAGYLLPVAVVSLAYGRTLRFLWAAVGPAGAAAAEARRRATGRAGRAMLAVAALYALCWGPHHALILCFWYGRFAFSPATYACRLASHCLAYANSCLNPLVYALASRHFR
NR2E3 ag-2 – inhibitors of NR2E3-RetCOR corepressor binding, primary screen, NR2E3 agonist project, biochemical, TR-FRET, GST-NR2E3, biotin-RetCOR; Photoreceptor-specific nuclear receptor (Homo sapiens), Q9Y5X4; AID 2300, 2010; 1536-well; inhibition of corepressor binding, % at 4.78 µM; 320,000 compounds, 0.12% hits;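 active = percent inhibition above the cutoff of mean plus 3 SD of all tested compounds, set per screening campaign, cut at about 20% in these data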;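 note: 0% = DMSO wells and 100% = biotin wells as full block of FRET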
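Test system – NR2E3–RetCOR corepressor complex · Quantity – NR2E3 fusion 1.35 nM · Buffer or medium – Tris pH 7.5 · Incubation – Compound–protein incubation for 5 h at 4 °C · Technique – TR-FRET, Eu(K)-anti-GST donor, streptavidin-D2 acceptor, ex 340, em 617/671 nm · Evaluation – percent inhibition of 671/617 nm emission ratio versus biotin and DMSO controls · Plate – 1536-well format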
COUP-TFII inh – NR2F2 transcriptional activity inhibitors, primary screen, cell-based, luciferase reporter, HEK293T, luminescence | COUP transcription factor 2 (Homo sapiens), P24468 | HEK293T NGFI-A luciferase reporter | inhibition, % at 8.6 µM | 370,000 compounds, 0.7% hits;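 active = inhibition above a per-plate cutoff, mean inhibition of test wells between control levels plus 3 SD, cut at about 38% in these data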;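 note: cells cotransfected with COUP-TFII expression vector driving the NGFI-A reporter; 0% = median of COUP-TF2 test wells and 100% = reporter-only cells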
SMARCA2 activ – SMARCA2 (BRM) function activators, primary screen, cell-based, luminescence, high throughput; MG213 cells, MMTV-luciferase reporter, dexamethasone, overnight; activation, % at 9.1 µM; 370,000 compounds, 1% hits; AID 652017, 2013; in the data active = activation above about 7.8%;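 note: 0% = vehicle wells and 100% = reference activator wells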
VP16 Luc counter – Gal4-VP16 luciferase reporter inhibitors, counter-screen for COUP-TFII antagonist project, cell-based, luminescence, HEK293; shares compounds with COUP-TFII inh; inhibition, % at 8.5 µM; 2,500 compounds, 25% hits; AID 687007, 2013; in the data active = inhibition above about 13%
COUP-TFII conf – NR2F2 transcriptional activity inhibitors, confirmation, cell-based, luciferase reporter, HEK293, triplicate; 2,500 compounds, 45% hits; AID 687008, 2013; inhibition, % at 8.5 µM; shares compounds with COUP-TFII inh; HEK293 NGFI-A luciferase reporter, luminescence;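 active = mean inhibition over three repeats above a set limit taken from the earlier primary screen, cut at about 38% in these data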;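 note: 100% = cells given the luciferase reporter alone without the COUP-TF2 vector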
The depositor's hits bear a star; nt = no result given.

SMILES | NR2E3 ag-1 | GalR3 antag | NR2E3 ag-2 | COUP-TFII inh | SMARCA2 activ | VP16 Luc counter | COUP-TFII conf
Cc1ccc(S(=O)(=O)N(C)c2ccc(OCC(=O)Nc3nc4ccccc4s3)cc2)cc1 | -23 | -8 | 1 | 39* | -6 | 5 | 28
Clc1ccccc1OCCCn1ccnc1 | 2 | -3 | 1 | 6 | -1 | nt | nt
CCOc1ccc(-c2cc(CCCC(=O)NCCCOC)no2)cc1 | -19 | -7 | 3 | 59* | -8 | 23* | 3
COc1ccc(CN(C)C(=O)/C=C/c2ccc(S(=O)(=O)N3CCCCCC3)cc2)cc1 | -48 | -9 | 1 | 38* | -3 | 10 | 27
CCOc1ccc(C(CC(=O)O)NC(=O)c2ccco2)cc1OC (stereo not drawn) | -31 | 3 | -2 | -13 | -1 | nt | nt
CN(C)c1ccc(/C=C/c2cc[n+]([O-])cc2)cc1 | nt | nt | -9 | nt | nt | nt | nt
COc1cc(NS(=O)(=O)c2ccc(C)cc2C)cc(OC)c1OC | 47 | -7 | 1 | 45* | -5 | 10 | 40*
CCC(=O)N1CCN(c2ccc(NC(=O)c3cc4ccccc4o3)cc2Cl)CC1 | 21 | -3 | 3 | 44* | -2 | -16 | 36
COc1ccc(CN(CC#Cc2ccccc2)Cc2ccccc2)c(OC)c1 | nt | nt | nt | -21 | -4 | nt | nt
Cc1ccc(CNC(=O)Cn2nnc(C(=O)Nc3cccc(C)c3C)c2N)cc1 | -43 | -9 | 2 | -2 | 0 | nt | nt
CCN(CC)c1ccc(/C=C/c2cccc[n+]2C)c(OC)c1 | 0 | 18* | -9 | 78* | -5 | 19* | 74*
Cc1ccc(NC(=O)C2CCN(S(=O)(=O)c3ccc4c(c3)CC(C)N4C(=O)C3CCC3)CC2)nc1 (stereo not drawn) | 3 | 0 | 0 | 45* | -4 | -1 | 27
N#Cc1ccc(Cn2ccc3ccc(-c4ccc5ccn(C(=O)C6CCCCC6)c5c4)cc32)cc1 | nt | nt | nt | 10 | 2 | nt | nt
O=C1CCC[C@H]2Cc3nc4cc5c(cc4cc3C[C@]23CCCN13)OCO5 | nt | nt | nt | 7 | nt | nt | nt
CC(=O)N1c2ccc(S(=O)(=O)N3CCCC(C(=O)Nc4ccc(F)cc4)C3)cc2CC1C (stereo not drawn) | 13 | 2 | 6 | 46* | -7 | 3 | 22
Cc1cc(C(C)(C)C)cc(C)c1C[n+]1ccc2ccccc2c1 | 29 | -4 | 0 | 66* | -6 | 27* | 55*
CSc1nc(Cl)cc(Nc2ccccc2N)n1 | -5 | -3 | 4 | -4 | 1 | nt | nt
C=CCn1c(SCc2ccc(C(=O)Nc3nccs3)cc2)nnc1-c1ccc(C)c(Cl)c1 | -44 | -5 | -1 | 40* | -3 | -12 | 21
O=C(NC1=NCCS1)C1COc2ccccc2O1 (stereo not drawn) | -61 | -6 | 2 | 49* | -3 | 19* | 49*
COc1ccc(Nc2nc(N3CCCCC3)c3ccccc3n2)cc1 | 36 | -9 | -7 | 38* | -2 | -1 | 10
Cc1cccc(CN2CCN(c3ccccn3)CC2)c1 | 12 | -4 | 1 | 1 | -4 | nt | nt
c1ccc2cc3[nH]c(CNc4nc(N5CCOCC5)nc5c4ncn5-c4ccsc4)nc3cc2c1 | nt | nt | nt | 63* | nt | 12 | 42*
O=C(NCc1ccccc1F)C1C2C=CC3(CN(Cc4ccccc4)C(=O)C13)O2 (stereo not drawn) | nt | nt | nt | 3 | -3 | nt | nt
NS(=O)(=O)c1ccc(CCNc2ncnc3sccc23)cc1 | 12 | 4 | 3 | 53* | -8 | -8 | 37
COc1ccc(CCNC(=S)c2ccccc2)cc1OC | -21 | -7 | 3 | 38* | -7 | 5 | 22
SMILES | NR2E3 ag-1 | GalR3 antag | NR2E3 ag-2 | COUP-TFII inh | SMARCA2 activ | VP16 Luc counter | COUP-TFII conf
O=C(NCCc1ccc(F)cc1)c1ccc(Cl)c(S(=O)(=O)N2CCOCC2)c1 | 6 | -5 | -1 | 40* | -4 | -10 | 8
O=C(Nc1ccc(Cl)cn1)C1CCN(S(=O)(=O)c2cccs2)CC1 | 30 | 0 | -3 | 53* | -6 | 6 | 32
c1ccc(CCc2nn3c(-c4ccncc4)nnc3s2)cc1 | -45 | -1 | 4 | 51* | -3 | 1 | 19
CCOC(=O)c1ccc(-c2ccc(N3C(c4ccsc4)=Cc4ccc(F)cc4C3c3c[nH]c4ccc(C#N)cc34)cc2)cc1F (stereo not drawn) | -47 | -7 | nt | 56* | -9 | -5 | 0
COC(=O)C1CN(Cc2ccc(Cl)cc2)CCS(=O)(=O)N1Cc1cn(Cc2ccc(C)cc2)nn1 (stereo not drawn) | nt | nt | nt | 25 | -5 | nt | nt
Cc1nc(N2CCN(C(=O)COc3ccccc3C)CC2)c2c3c(sc2n1)CCCC3 | nt | nt | nt | 76* | nt | -7 | -18
COc1ccc(-c2cc3ccccc3oc2=O)cc1NC(=O)c1ccc(Br)o1 | -34 | -2 | -2 | -8 | 5 | nt | nt
CC(=O)c1sc(NC(=O)c2ccco2)nc1-c1ccccc1 | -139 | nt | 5 | nt | nt | nt | nt
O=S(=O)(c1ccccc1)c1ncc(C(F)(F)F)cc1O | 0 | 4 | -5 | 5 | -2 | nt | nt
O=C(Nc1ccc(F)cc1F)C1CCN(c2nnc(-n3cccc3)s2)CC1 | nt | nt | nt | -9 | 4 | nt | nt
CNC(=O)c1cccc(NC(=O)C(C)c2ccc3cc(OC)ccc3c2)c1 (stereo not drawn) | -21 | -6 | 6 | -22 | -1 | nt | nt
Cc1ccc2cccc(S(=O)(=O)N3CCCc4ccccc43)c2n1 | -15 | -8 | 4 | 39* | -4 | -2 | 14
CC(=O)[C@@]1(O)Cc2c(O)c3c(c(O)c2[C@H](O[C@H]2C[C@H](N)[C@H](O)[C@H](C)O2)C1)C(=O)c1ccccc1C3=O | 14 | -6 | nt | 58* | -12 | 10 | 38*
COc1cc(C=c2c3ccccc3n3c2cc(-c2ccccc2)[n+]3C)cc(OC)c1OC | -42 | -5 | nt | 38* | -7 | -1 | 7
CCOC(=O)c1c(CN2CCN(CCO)CC2)n(-c2ccccc2)c2cc(Br)c(O)cc12 | 12 | 2 | 3 | 43* | -3 | 2 | -4
